Measurements from ChEMBL document CHEMBL2407071, “Exploring 4-substituted-2-thiazolylhydrazones from 2-, 3-, and 4-acetylpyridine as selective and reversible hMAO-B inhibitors” (Eur J Med Chem, 2013).

What was measured:
[1] = target: T1, Amine oxidase [flavin-containing] B (Homo sapiens, UniProt P27338); assay: Inhibition of recombinant human MAO-B assessed as oxidation of kynuramine to 4-hydroxyquinoline after 20 mins by spectrofluorometric analysis
T1 sequence (P27338 whole entry): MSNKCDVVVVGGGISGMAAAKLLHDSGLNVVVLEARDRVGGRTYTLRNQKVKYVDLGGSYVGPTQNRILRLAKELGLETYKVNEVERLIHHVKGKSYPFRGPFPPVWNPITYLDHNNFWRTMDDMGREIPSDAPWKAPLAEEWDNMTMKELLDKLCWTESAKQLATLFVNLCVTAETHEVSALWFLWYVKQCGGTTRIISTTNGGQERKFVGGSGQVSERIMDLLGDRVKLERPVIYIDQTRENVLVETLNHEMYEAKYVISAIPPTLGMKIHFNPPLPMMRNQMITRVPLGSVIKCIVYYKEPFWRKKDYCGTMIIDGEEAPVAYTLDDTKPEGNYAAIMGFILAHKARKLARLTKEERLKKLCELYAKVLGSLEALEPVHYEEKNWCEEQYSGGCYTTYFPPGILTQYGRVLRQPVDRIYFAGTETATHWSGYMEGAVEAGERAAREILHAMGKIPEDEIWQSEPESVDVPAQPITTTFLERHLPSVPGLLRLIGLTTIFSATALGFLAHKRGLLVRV
In short: (§1)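 Enzyme from insect-cell microsomes expressing recombinant human MAO-A or MAO-B, at 0.0075 mg protein/mL, in 100 mM potassium phosphate pH 7.4 made isotonic with 20.2 mM KCl, with 4% DMSO. Kynuramine was 45 µM for MAO-A and 30 µM for MAO-B. Inhibitor range 0-100 µM, six log-spaced concentrations. Incubated 20 min at 37 °C, stopped with 2N NaOH and centrifuged. 4-Hydroxyquinoline read by fluorescence (ex 310/em 400 nm) against a calibration curve. One-site competition fit; three experiments, mean ± SD.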

[2] = target: T2, Amine oxidase [flavin-containing] A (Homo sapiens, UniProt P21397); assay: Inhibition of recombinant human MAO-A assessed as oxidation of kynuramine to 4-hydroxyquinoline after 20 mins by spectrofluorometric analysis; in short: as §1
T2 sequence (P21397 whole entry): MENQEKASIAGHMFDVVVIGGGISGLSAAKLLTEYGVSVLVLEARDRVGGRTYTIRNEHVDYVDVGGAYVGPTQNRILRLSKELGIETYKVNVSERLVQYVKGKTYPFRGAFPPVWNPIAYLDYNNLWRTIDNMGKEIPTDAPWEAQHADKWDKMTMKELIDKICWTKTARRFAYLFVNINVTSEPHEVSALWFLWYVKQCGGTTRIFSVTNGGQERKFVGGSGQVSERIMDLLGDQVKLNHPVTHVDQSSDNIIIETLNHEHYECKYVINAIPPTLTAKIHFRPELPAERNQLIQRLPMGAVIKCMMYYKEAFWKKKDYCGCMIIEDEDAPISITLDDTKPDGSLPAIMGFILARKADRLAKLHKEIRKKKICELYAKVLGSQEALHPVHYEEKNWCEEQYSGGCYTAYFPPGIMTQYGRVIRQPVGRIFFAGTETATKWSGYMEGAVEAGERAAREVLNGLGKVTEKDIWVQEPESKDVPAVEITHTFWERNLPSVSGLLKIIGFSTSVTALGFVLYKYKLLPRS

[3] = target: T1, Amine oxidase [flavin-containing] B; assay: Competitive inhibition of recombinant human MAO-B using kynuramine as substrate by Lineweaver-Burk plot analysis
[4] = target: T1, Amine oxidase [flavin-containing] B; assay: Reversible inhibition of recombinant human MAO-B assessed as oxidation of kynuramine to 4-hydroxyquinoline at IC50 to 2 times IC50 up to 60 mins by spectrofluorometric analysis; details: 1 h
[5] = target: T1, Amine oxidase [flavin-containing] B; assay: Mixed type inhibition of recombinant human MAO-B using kynuramine as substrate by Lineweaver-Burk plot analysis

SMILES	IC50 ([1]; read-out: IC50) [µM]	IC50 ([2]; read-out: IC50) [µM]	IC50 [1]	IC50 [2]	inhibition (INH) [3]	inhibition (INH) [4]	inhibition (INH) [5]
C/C(=N\Nc1nc(-c2ccccc2)cs1)c1cccnc1	0.944	21.3	–	–	–	–	–
C/C(=N/Nc1nc(-c2ccccc2)cs1)c1ccncc1	0.013	2.67	–	–	Active	Active	–
C/C(=N\Nc1nc(-c2ccccc2)cs1)c1ccccn1	3.84	16.6	–	–	–	–	–
CCOC(=O)c1csc(N/N=C(\C)c2ccccn2)n1	–	–	Not Active	Not Active	–	–	–

More lines, now with the values ahead:

IC50 ([1]; read-out: IC50) [µM]	IC50 ([2]; read-out: IC50) [µM]	IC50 [1]	IC50 [2]	inhibition (INH) [3]	inhibition (INH) [4]	inhibition (INH) [5]	SMILES
–	–	Not Active	Not Active	–	–	–	C/C(=N/Nc1nc(C)cs1)c1ccncc1
–	–	Not Active	Not Active	–	–	–	C/C(=N\Nc1nc(C)cs1)c1ccccn1
13.6	6.91	–	–	–	–	–	C/C(=N\Nc1nc(C)cs1)c1cccnc1
0.0722	6.57	–	–	–	Active	Active	CCOC(=O)c1csc(N/N=C(\C)c2cccnc2)n1
0.127	6.63	–	–	Active	Active	–	CCOC(=O)c1csc(N/N=C(\C)c2ccncc2)n1
